Measurements reported in ChEMBL document CHEMBL2034980, “N⁴-Phenyl-substituted 2-acetylpyridine thiosemicarbazones: cytotoxicity against human tumor cells, structure-activity relationship studies and investigation on the mechanism of action” (Bioorg Med Chem, 2012).
Calls of active or inactive are those of the source. The calls are words filed in the database; no cut-off is given here.

Assays:
MCF7 [1] = experiment: Cytotoxicity against human MCF7 cells after 48 hrs by MTT assay; type: functional, cell-based; conditions: for IC50: MCF7, 48 h
Outline: (§1)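 MTT assay. Cells were grown in DMEM with 10% FBS and penicillin/streptomycin at 37 °C under 5% CO2, seeded at 1–2×10^3 cells/well and treated 12 h later with 1×10^-12 to 1×10^-5 M ([…] from DMSO stock, final DMSO <0.5%) for 48 h. MTT was added at 0.5 mg mL⁻¹, formazan dissolved in DMSO and read at 570 nm. IC50 is the concentration giving 50% cytotoxicity. Quadruplicates, ≥3 independent experiments.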

[2] = (§2) Cytotoxicity against human U87 cells expressing wild-type p53 after 48 hrs by MTT assay; type: functional, cell-based, U-87MG ATCC; conditions: U-87 MG; outline: as §1
T98G [3] = experiment: Cytotoxicity against human T98G cells expressing mutant p53 after 48 hrs by MTT assay; type: functional, cell-based; outline: as §1
U-87MG ATCC [4] = experiment: as §2; type: functional, cell-based; outline: as §1
[5] = Haemolytic activity in human RBC after 1 hr by photometry; type: ADME, cell-based; conditions: Erythrocyte
Outline: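 Human EDTA blood was spun at 700xg for 10 min and the erythrocytes washed three times in cold PBS pH 7.4, then resuspended in it. Cells were incubated with varying compound concentrations for 1 h at 37 °C with shaking. After centrifugation, released haemoglobin was read at 540 nm to give the IC50. Mean ± SD, n = 4.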

MCF7 [6] = experiment: Induction of apoptosis in human MCF7 cells assessed as irregularities in cellular shape at 1 uM after 48 hrs by DAPI staining; type: functional, cell-based
MCF7 [7] = experiment: Induction of apoptosis in human MCF7 cells assessed as cell shrinkage at 1 uM after 48 hrs by DAPI staining; type: functional, cell-based
MCF7 [8] = experiment: Induction of apoptosis in human MCF7 cells assessed as membrane blebbing at 1 uM after 48 hrs by DAPI staining; type: functional, cell-based
MCF7 [9] = experiment: Induction of apoptosis in human MCF7 cells assessed as chromatin condensation at 1 uM after 48 hrs by DAPI staining; type: functional, cell-based
Outline: (§3)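 Cells were treated at 1 μM for 48 h, washed in PBS and fixed in 70% methanol for 30 min at room temperature. They were stained with 0.4 μg mL⁻¹ DAPI for 1 h in the dark, and nuclear condensation and fragmentation were scored by fluorescence microscopy (385–410 nm).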

MCF7 [10] = experiment: Induction of apoptosis in human MCF7 cells assessed as DNA fragmentation at 1 uM after 48 hrs by DAPI staining; type: functional, cell-based; outline: as §3
T98G [11] = experiment: Induction of apoptosis in human T98G cells assessed as irregularities in cellular shape at 1 uM after 48 hrs by DAPI staining; type: functional, cell-based
T98G [12] = experiment: Induction of apoptosis in human T98G cells assessed as cell shrinkage at 1 uM after 48 hrs by DAPI staining; type: functional, cell-based
T98G [13] = experiment: Induction of apoptosis in human T98G cells assessed as membrane blebbing at 1 uM after 48 hrs […]; type: functional, cell-based
T98G [14] = experiment: Induction of apoptosis in human T98G cells assessed as chromatin condensation at 1 uM after 48 hrs by DAPI staining; type: functional, cell-based; outline: as §3
T98G [15] = experiment: Induction of apoptosis in human T98G cells assessed as DNA fragmentation at 1 uM after 48 hrs by DAPI staining; type: functional, cell-based; outline: as §3
U-87MG ATCC [16] = experiment: Induction of apoptosis in human U87 cells assessed as irregularities in cellular shape at 1 uM after 48 hrs by DAPI staining; type: functional, cell-based
U-87MG ATCC [17] = experiment: Induction of apoptosis in human U87 cells assessed as cell shrinkage at 1 uM after 48 hrs by DAPI staining; type: functional, cell-based
U-87MG ATCC [18] = experiment: Induction of apoptosis in human U87 cells assessed as membrane blebbing at 1 uM after 48 hrs by DAPI staining; type: functional, cell-based
U-87MG ATCC [19] = experiment: Induction of apoptosis in human U87 cells assessed as chromatin condensation at 1 uM after 48 hrs by DAPI staining; type: functional, cell-based; outline: as §3
U-87MG ATCC [20] = experiment: Induction of apoptosis in human U87 cells assessed as DNA fragmentation at 1 uM after 48 hrs by DAPI staining; type: functional, cell-based; outline: as §3
MCF7 [21] = experiment: Induction of apoptosis in human MCF7 cells assessed as appearance of autophagolysosomes at 1 uM after 48 hrs by acridine orange/ethidium bromide staining-based microscopy; type: functional, cell-based
Outline: (§4)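 After 48 h at 1 μM, cells were incubated for 15 min in serum-free medium containing 1 μg mL⁻¹ acridine orange and 1 μg mL⁻¹ ethidium bromide. The medium was removed and cells imaged by inverted fluorescence microscopy (530–650 nm). Green/orange nuclear patterns and acidic cytoplasmic vacuoles were scored.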

T98G [22] = experiment: Induction of apoptosis in human T98G cells assessed as appearance of autophagolysosomes at 1 uM after 48 hrs by acridine orange/ethidium bromide staining-based microscopy; type: functional, cell-based; outline: as §4
U-87MG ATCC [23] = experiment: Induction of apoptosis in human U87 cells assessed as appearance of autophagolysosomes at 1 uM after 48 hrs by acridine orange/ethidium bromide staining-based microscopy; type: functional, cell-based; outline: as §4
MCF7 [24] = experiment: Induction of apoptosis in human MCF7 cells assessed as chromatin condensation at 1 uM after 48 hrs by acridine orange/ethidium bromide staining-based microscopy; type: functional, cell-based; outline: as §4
T98G [25] = experiment: Induction of apoptosis in human T98G cells assessed as chromatin condensation at 1 uM after 48 hrs by acridine orange/ethidium bromide staining-based microscopy; type: functional, cell-based; outline: as §4
U-87MG ATCC [26] = experiment: Induction of apoptosis in human U87 cells assessed as chromatin condensation at 1 uM after 48 hrs by acridine orange/ethidium bromide staining-based microscopy; type: functional, cell-based; outline: as §4

## C/C(=N/NC(=S)Nc1ccccc1F)c1ccccn1
MCF7 [1]; read-out: pIC50 (converted)
  IC50: 0.39 nM
[2]; read-out: pIC50 (converted)
  IC50: 5 nM
T98G [3]; read-out: pIC50 (converted)
  IC50: 3.1 nM

## C/C(=N/NC(=S)Nc1cccc(F)c1)c1ccccn1
MCF7 [1]; read-out: pIC50 (converted)
  IC50: 8.99 nM
[2]; read-out: pIC50 (converted)
  IC50: 18 nM
T98G [3]; read-out: pIC50 (converted)
  IC50: 12 nM

## C/C(=N/NC(=S)Nc1ccc(F)cc1)c1ccccn1
MCF7 [1]; read-out: pIC50 (converted)
  IC50: 1.2 nM
[2]; read-out: pIC50 (converted)
  IC50: 10 nM
T98G [3]; read-out: pIC50 (converted)
  IC50: 17 nM

## C/C(=N/NC(=S)Nc1ccc(Cl)cc1)c1ccccn1
MCF7 [1]; read-out: pIC50 (converted)
  IC50: 8.49 nM
[2]; read-out: pIC50 (converted)
  IC50: 1.7 nM
T98G [3]; read-out: pIC50 (converted)
  IC50: 5.9 nM

## C/C(=N/NC(=S)Nc1ccccc1I)c1ccccn1
MCF7 [1]; read-out: pIC50 (converted)
  IC50: 4.1 nM
[2]; read-out: pIC50 (converted)
  IC50: 6.1 nM
T98G [3]; read-out: pIC50 (converted)
  IC50: 8.09 nM

## C/C(=N/NC(=S)Nc1cccc(I)c1)c1ccccn1
MCF7 [1]; read-out: pIC50 (converted)
  IC50: 45 nM
[2]; read-out: pIC50 (converted)
  IC50: 83.9 nM
T98G [3]; read-out: pIC50 (converted)
  IC50: 61 nM

## C/C(=N/NC(=S)Nc1ccc(I)cc1)c1ccccn1
MCF7 [1]; read-out: pIC50 (converted)
  IC50: 6.61 nM
[2]; read-out: pIC50 (converted)
  IC50: 59 nM
T98G [3]; read-out: pIC50 (converted)
  IC50: 64 nM

## C/C(=N/NC(=S)Nc1ccccc1[N+](=O)[O-])c1ccccn1
MCF7 [1]; read-out: pIC50 (converted)
  IC50: 5.7 nM
[2]; read-out: pIC50 (converted)
  IC50: 4.3 nM
T98G [3]; read-out: pIC50 (converted)
  IC50: 6.61 nM

## C/C(=N/NC(=S)Nc1cccc([N+](=O)[O-])c1)c1ccccn1
MCF7 [1]; read-out: pIC50 (converted)
  IC50: 38 nM
[2]; read-out: pIC50 (converted)
  IC50: 69 nM
T98G [3]; read-out: pIC50 (converted)
  IC50: 140 nM

## C/C(=N/NC(=S)Nc1ccc([N+](=O)[O-])cc1)c1ccccn1
MCF7 [1]; read-out: pIC50 (converted)
  IC50: 52 nM
[2]; read-out: pIC50 (converted)
  IC50: 160 nM
T98G [3]; read-out: pIC50 (converted)
  IC50: 140 nM

## C/C(=N\NC(=S)Nc1ccccc1)c1ccccn1
MCF7 [1]; read-out: pIC50 (converted)
  IC50: 0.18 nM
[2]; read-out: pIC50 (converted)
  IC50: 1.4 nM
T98G [3]; read-out: pIC50 (converted)
  IC50: 6.81 nM

## CC(=NNC(=S)Nc1ccccc1)c1ccccn1 (mixture of isomers)
MCF7 [1]
  Activity: Dose-dependent effect
MCF7 [1]; read-out: IC50
  IC50: 0.18 nM
[2]; read-out: IC50
  IC50: 1.4 nM
U-87MG ATCC [4]
  Activity: Dose-dependent effect
T98G [3]
  Activity: Dose-dependent effect
T98G [3]; read-out: IC50
  IC50: 6.8 nM
[5]
  IC50: > 10000 nM
MCF7 [6]
  Activity: Active
MCF7 [7]
  Activity: Active
MCF7 [8]
  Activity: Active
MCF7 [9]
  Activity: Active
MCF7 [10]
  Activity: Active
T98G [11]
  Activity: Active
T98G [12]
  Activity: Active
T98G [13]
  Activity: Active
T98G [14]
  Activity: Active
T98G [15]
  Activity: Active
U-87MG ATCC [16]
  Activity: Active
U-87MG ATCC [17]
  Activity: Active
U-87MG ATCC [18]
  Activity: Active
U-87MG ATCC [19]
  Activity: Active
U-87MG ATCC [20]
  Activity: Active
MCF7 [21]
  Activity: Active
T98G [22]
  Activity: Active
U-87MG ATCC [23]
  Activity: Active
MCF7 [24]
  Activity: Active
T98G [25]
  Activity: Active
U-87MG ATCC [26]
  Activity: Active

## CC(=NNC(=S)Nc1ccccc1F)c1ccccn1 (mixture of isomers)
MCF7 [1]
  Activity: Dose-dependent effect
MCF7 [1]; read-out: IC50
  IC50: 0.39 nM
[2]; read-out: IC50
  IC50: 5 nM
U-87MG ATCC [4]
  Activity: Dose-dependent effect
T98G [3]
  Activity: Dose-dependent effect
T98G [3]; read-out: IC50
  IC50: 3.1 nM
[5]
  IC50: > 10000 nM
MCF7 [6]
  Activity: Active
MCF7 [7]
  Activity: Active
MCF7 [8]
  Activity: Active
MCF7 [9]
  Activity: Active
MCF7 [10]
  Activity: Active
T98G [11]
  Activity: Active
T98G [12]
  Activity: Active
T98G [13]
  Activity: Active
T98G [14]
  Activity: Active
T98G [15]
  Activity: Active
U-87MG ATCC [16]
  Activity: Active
U-87MG ATCC [17]
  Activity: Active
U-87MG ATCC [18]
  Activity: Active
U-87MG ATCC [19]
  Activity: Active
U-87MG ATCC [20]
  Activity: Active
MCF7 [21]
  Activity: Active
T98G [22]
  Activity: Active
U-87MG ATCC [23]
  Activity: Active
MCF7 [24]
  Activity: Active
T98G [25]
  Activity: Active
U-87MG ATCC [26]
  Activity: Active

## CC(=NNC(=S)Nc1cccc(F)c1)c1ccccn1 (mixture of isomers)
MCF7 [1]
  Activity: Dose-dependent effect
MCF7 [1]; read-out: IC50
  IC50: 9 nM
[2]; read-out: IC50
  IC50: 18 nM
U-87MG ATCC [4]
  Activity: Dose-dependent effect
T98G [3]
  Activity: Dose-dependent effect
T98G [3]; read-out: IC50
  IC50: 12 nM
[5]
  IC50: > 10000 nM
MCF7 [6]
  Activity: Active
MCF7 [7]
  Activity: Active
MCF7 [8]
  Activity: Active
MCF7 [9]
  Activity: Active
MCF7 [10]
  Activity: Active
T98G [11]
  Activity: Active
T98G [12]
  Activity: Active
T98G [13]
  Activity: Active
T98G [14]
  Activity: Active
T98G [15]
  Activity: Active
U-87MG ATCC [16]
  Activity: Active
U-87MG ATCC [17]
  Activity: Active
U-87MG ATCC [18]
  Activity: Active
U-87MG ATCC [19]
  Activity: Active
U-87MG ATCC [20]
  Activity: Active
MCF7 [21]
  Activity: Active
T98G [22]
  Activity: Active
U-87MG ATCC [23]
  Activity: Active
MCF7 [24]
  Activity: Active
T98G [25]
  Activity: Active
U-87MG ATCC [26]
  Activity: Active

## COc1cc([C@@H]2c3cc4c(cc3[C@@H](O[C@@H]3O[C@@H]5CO[C@@H](C)O[C@H]5[C@H](O)[C@H]3O)[C@H]3COC(=O)[C@H]23)OCO4)cc(OC)c1O [ETOPOSIDE]
MCF7 [1]; read-out: IC50
  IC50: 480 nM
[2]; read-out: IC50
  IC50: 620 nM
T98G [3]; read-out: IC50
  IC50: 460 nM
